Source: publication PMC7941214 (Journal of medicinal chemistry, 2019)
Values joined by “and” are separate entries in the source; they are usually repeats but may differ in a detail not shown here. Identical values can stand only once.

Tests used:
[1] = test system: E. faecium ATCC 700221; test: Broth microdilution MIC/MBC, E. faecium; format: cell-based, Enterococcus faecium; conditions: for MBC E. faecium ATCC 700221: value in parentheses; for MIC E. faecium ATCC 700221: value before the parentheses, two values = two repeats
How it was run: (§1)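 CLSI broth microdilution in cation-adjusted Mueller–Hinton broth. Log-phase cultures were diluted to 7.5 × 10^5 CFU/mL, then mixed 1:1 with 2-fold serial dilutions of gold complexes from DMSO or water stocks, in triplicate, and held 37 °C, 18 h, static. MIC: lowest concentration giving >90% inhibition by OD600 against medium-only and bacteria-only wells. […] E. coli ATCC 25922 quality control was checked each run with ciprofloxacin and […].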

[2] = test system: S. aureus JE2 (USA300); test: Broth microdilution MIC/MBC, S. aureus; format: cell-based, Staphylococcus aureus; conditions: for MBC S. aureus JE2 (USA300): value in parentheses; for MIC S. aureus JE2 (USA300): value before the parentheses, two values = two repeats
How it was run: as §1

[3] = test system: E. cloacae NCTC 13405; test: Broth microdilution MIC/MBC, E. cloacae; format: cell-based, Enterobacter cloacae; conditions: for MIC E. cloacae NCTC 13405: value before the parentheses, two values = two repeats; for MBC E. cloacae NCTC 13405: value in parentheses
How it was run: as §1

[4] = test system: P. aeruginosa NCTC 13437; test: Broth microdilution MIC/MBC, P. aeruginosa; format: cell-based, Pseudomonas aeruginosa; conditions: for MIC P. aeruginosa NCTC 13437: value before the parentheses, two values = two repeats; for MBC P. aeruginosa NCTC 13437: value in parentheses
How it was run: as §1

[5] = test system: K. pneumoniae ATCC 700603; test: Broth microdilution MIC/MBC, K. pneumoniae; format: cell-based, Klebsiella pneumoniae; conditions: for MIC K. pneumoniae ATCC 700603: value before the parentheses, two values = two repeats; for MBC K. pneumoniae ATCC 700603: value in parentheses
How it was run: as §1

[6] = Log P determination; conditions: n-octanol/water, Au by FAAS
[7] = test system: E. coli ATCC 25922; test: Broth microdilution MIC/MBC, E. coli; format: cell-based, Escherichia coli; conditions: for MIC E. coli ATCC 25922: value before the parentheses, two values = two repeats; for MBC E. coli ATCC 25922: value in parentheses
How it was run: as §1

[8] = test system: A. baumannii NCTC 13420; test: Broth microdilution MIC/MBC, A. baumannii; format: cell-based, Acinetobacter baumannii; conditions: for MIC A. baumannii NCTC 13420: value before the parentheses, two values = two repeats; for MBC A. baumannii NCTC 13420: value in parentheses

Row | Compound | MBC E. faecium ATCC 700221 [1] | MIC S. aureus [2] | MBC S. aureus JE2 (USA300) [2] | MIC E. cloacae NCTC 13405 [3] | MBC E. cloacae NCTC 13405 [3] | MIC P. aeruginosa NCTC 13437 [4] | MBC P. aeruginosa NCTC 13437 [4] | MIC K. pneumoniae ATCC 700603 [5] | MBC K. pneumoniae ATCC 700603 [5] | log P [6] | MIC E. coli ATCC 25922 [7] | MBC E. coli ATCC 25922 [7] | MIC A. baumannii NCTC 13420 [8] | MBC A. baumannii NCTC 13420 [8] | MIC E. faecium ATCC 700221 [1] | MIC S. aureus JE2 (USA300) [2]
1 | CC[P+](CC)(CC)[Au-][S]CC(=O)OC [Compound 22, (Methyl Mercaptoacetatato)(triethylphosphine) Gold(I)] | 0.6 µM | in the nanomolar range | 0.02 µM | 38 µM | 152 µM | 305 µM | 305 µM | 76 µM | 76 µM | 1.75 | 76 µM | 76 µM | 19 µM | 76 µM | – | –
2 | CC[P+](CC)(CC)[Au-][S]CC(F)(F)F [Compound 23, (2,2,2-Trifluoroethanethiolato)(triethylphosphine) Gold(I)] | 1 µM | in the nanomolar range | 0.1 µM | 37 µM | 149 µM | 149 µM | 149 µM | 149 µM | 149 µM | 2.08 | 74 µM | 74 µM | 37 µM and 74 µM | 149 µM | 0.6 µM | 0.009 µM
3 | CP(C)C.[Cl][Au] [Compound 24, (Trimethylphosphine)gold Chloride] | 3 µM | – | 1.6 µM | 3 µM | 3 µM | 52 µM | 52 µM | 7 µM and 13 µM | 13 µM | 0.16 | 7 µM | 7 µM | 7 µM and 13 µM | 13 µM | 0.4 µM | 0.1 µM and 0.2 µM
4 | CCCC[PH](CCCC)(CCCC)[Au][Cl] [Compound 26, (Tri-n-butylphosphine)gold Chloride] | 5 µM | – | 4 µM | >589 µM | – | 74 µM | 74 µM | 147 µM | 147 µM | >3.99 | >589 µM | – | 74 µM and 147 µM | 147 µM | 5 µM | 2 µM
5 | [Cl][Au].c1ccc(P(c2ccccc2)c2ccccc2)cc1 [Compound 27, (Triphenylphosphine)gold Chloride] | 4 µM | – | 4 µM | >518 µM | – | >518 µM | – | >518 µM | – | >3.94 | >518 µM | – | – | 518 µM | 4 µM | 1 µM and 2 µM
6 | COc1ccc([P+]([Au-][Cl])(c2ccc(OC)cc2)c2ccc(OC)cc2)cc1 [Compound 28, (Tris(4-methoxyphenyl)phosphine)gold Chloride] | 3 µM | – | 3 µM | >438 µM | – | >438 µM | – | >438 µM | – | >4.09 | >438 µM | – | >438 µM | – | 3 µM | 2 µM
7 | Fc1ccc([PH+](c2ccc(F)cc2)c2ccc(F)cc2)cc1.[Cl][Au] [Compound 29, (Tris(4-fluorophenyl)phosphine)gold Chloride] | 4 µM | – | – | >467 µM | – | >467 µM | – | >467 µM | – | >4.04 | >467 µM | – | 29 µM and 58 µM | 233 µM | 2 µM and 4 µM | –
